This passage reports ED50 results from ChEMBL document CHEMBL3228016, “Antiallergy agents. 1. 1,6-Dihydro-6-oxo-2-phenylpyrimidine-5-carboxylic acids and esters” (1979).

A value given as a limit tells only on which side of the number the result lay.

The first test has as its system Rattus norvegicus. Put plainly: Antiallergic activity in po dosed Sprague-Dawley rat passive cutaneous analphylaxis model assessed as inhibition of allergic response administered 10 mins prior to antigen challenge. The class given is functional. The following applies: read-out: ID50 (the source's name). The method in brief: (§1)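 Modified Ovary rat passive cutaneous anaphylaxis screen in male Sprague-Dawley rats, with 24 h between sensitization and antigen challenge. Acidic compounds were dissolved in aqueous NaHCO3 where possible; others were suspended in aqueous sodium citrate with Tween 40/sodium carboxymethylcellulose. Dosing was iv 1 min or po 10 min before challenge. ID50 is the dose giving 50% inhibition of the response; significance was p ≤ 0.05 by Student's t test.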
With `CCOC(=O)c1cnc(-c2ccccc2)nc1O`, the ED50 is more than 20 mg/kg.
Same read-out and setting: the figure for `CCOC(=O)c1cnc(-c2cccc(OC)c2)nc1O` is 10 mg/kg; for `CCOC(=O)c1cnc(-c2ccccc2OCC(C)C)[nH]c1=O` it is 3 mg/kg.
The same measure, in the same setting: next, `O=C(O)c1cnc(-c2ccccc2)[nH]c1=O`: 50 mg/kg; `O=C(O)c1cnc(-c2ccccc2F)[nH]c1=O`: 5 mg/kg; `O=C(O)c1cnc(-c2ccccc2Cl)[nH]c1=O`: 5 mg/kg.
Same read-out and setting: next, `O=C(O)c1cnc(-c2ccccc2[N+](=O)[O-])[nH]c1=O`: more than 50 mg/kg; `Nc1ccccc1-c1ncc(C(=O)O)c(=O)[nH]1`: 50 mg/kg.
Consider `O=C(O)c1cnc(-c2ccccc2O)[nH]c1=O`, for which the ED50 was more than 5 mg/kg.
On the same count and under the same terms, next, `COc1ccccc1-c1ncc(C(=O)O)c(=O)[nH]1`: 10 mg/kg; `CCOc1ccccc1-c1ncc(C(=O)O)c(=O)[nH]1`: 0.5 mg/kg.
Same read-out and setting: next, `CCCOc1ccccc1-c1ncc(C(=O)O)c(=O)[nH]1`: 0.9 mg/kg; `CC(C)Oc1ccccc1-c1ncc(C(=O)O)c(=O)[nH]1`: 0.8 mg/kg.
Same read-out and setting: the figure for `CCCCOc1ccccc1-c1ncc(C(=O)O)c(=O)[nH]1` is 0.5 mg/kg.
For the compound `CC(C)COc1ccccc1-c1ncc(C(=O)O)c(=O)[nH]1`, the ED50 stood at 0.5 mg/kg.
The same measure, in the same setting: next, `CCC(C)Oc1ccccc1-c1ncc(C(=O)O)c(=O)[nH]1` (configuration not stated): 0.5 mg/kg; `CCCCCOc1ccccc1-c1ncc(C(=O)O)c(=O)[nH]1`: 3 mg/kg; `C=CCOc1ccccc1-c1ncc(C(=O)O)c(=O)[nH]1`: 0.5 mg/kg.
Same read-out and setting: next, `O=C(O)c1cnc(-c2ccccc2OCC2CC2)[nH]c1=O`: 0.1 mg/kg.
In the case of `O=C(O)c1cnc(-c2ccccc2OCc2ccccc2)[nH]c1=O`, the ED50 came out at 5 mg/kg.
Still for that read-out and setting: the figure for `CSc1ccccc1-c1ncc(C(=O)O)c(=O)[nH]1` is more than 20 mg/kg; for `CCSc1ccccc1-c1ncc(C(=O)O)c(=O)[nH]1` it is 25 mg/kg; for `C[S+]([O-])c1ccccc1-c1ncc(C(=O)O)c(=O)[nH]1` (configuration not stated) it is more than 5 mg/kg.
The same measure, in the same setting: next, `O=C(O)c1cnc(-c2cccc(C(F)(F)F)c2)[nH]c1=O`: 33 mg/kg; `COc1cccc(-c2ncc(C(=O)O)c(=O)[nH]2)c1`: 10 mg/kg; `CCOc1cccc(-c2ncc(C(=O)O)c(=O)[nH]2)c1`: 5 mg/kg.
Same read-out and setting: the figure for `O=C(O)c1cnc(-c2ccc(Cl)cc2)[nH]c1=O` is 5 mg/kg; for `O=C(O)c1cnc(-c2ccc(C(F)(F)F)cc2)[nH]c1=O` it is more than 5 mg/kg.
`COc1ccc(-c2ncc(C(=O)O)c(=O)[nH]2)cc1`: the ED50 was more than 5 mg/kg.
On the same count and under the same terms, the figure for `C=CCc1cccc(-c2ncc(C(=O)O)c(=O)[nH]2)c1O` is more than 0.5 mg/kg; for `COc1ccc(-c2ncc(C(=O)O)c(=O)[nH]2)c(OC)c1` it is 5 mg/kg.
Consider `COc1ccc(OC)c(-c2ncc(C(=O)O)c(=O)[nH]2)c1`, for which the ED50 is 1 mg/kg.
With `CCOc1ccc(Cl)cc1-c1ncc(C(=O)O)c(=O)[nH]1`, the ED50 was 0.5 mg/kg.
The same measure, in the same setting: the figure for `CCOc1ccc(OC)cc1-c1ncc(C(=O)O)c(=O)[nH]1` is 0.2 mg/kg; for `CCOc1ccc(C(=O)O)cc1-c1ncc(C(=O)O)c(=O)[nH]1` it is 25 mg/kg; for `CCOc1ccc([N+](=O)[O-])cc1-c1ncc(C(=O)O)c(=O)[nH]1` it is 25 mg/kg.
As for `CCOc1ccc(N)cc1-c1ncc(C(=O)O)c(=O)[nH]1`, the ED50 was found to be 1.2 mg/kg.
On the same count and under the same terms, the figure for `CCOc1ccc(N(C)C)cc1-c1ncc(C(=O)O)c(=O)[nH]1` is 0.3 mg/kg; for `CCOC(=O)C(=O)Nc1ccc(OCC)c(-c2ncc(C(=O)O)c(=O)[nH]2)c1` it is 25 mg/kg; for `CCOc1ccc(S(N)(=O)=O)cc1-c1ncc(C(=O)O)c(=O)[nH]1` it is more than 50 mg/kg.
On the same count and under the same terms, the figure for `CCOc1ccc(S(=O)(=O)N(C)C)cc1-c1ncc(C(=O)O)c(=O)[nH]1` is more than 50 mg/kg; for `CCOc1ccc(S(=O)(=O)N(CC)CC)cc1-c1ncc(C(=O)O)c(=O)[nH]1` it is 40 mg/kg.
As for `CCOc1ccc(S(=O)(=O)N(C)C(C)C)cc1-c1ncc(C(=O)O)c(=O)[nH]1`, the ED50 is more than 10 mg/kg.
The same measure, in the same setting: the figure for `CCCOc1ccc(OC)cc1-c1ncc(C(=O)O)c(=O)[nH]1` is 0.3 mg/kg; for `CCOC(=O)c1cnc(-c2ccccc2F)[nH]c1=O` it is more than 10 mg/kg.
Same read-out and setting: the figure for `CCOC(=O)c1cnc(-c2ccccc2Cl)[nH]c1=O` is 5 mg/kg.
Same read-out and setting: the figure for `CCOC(=O)c1cnc(-c2ccccc2O)[nH]c1=O` is 5 mg/kg; for `CCOC(=O)c1cnc(-c2ccccc2OC)[nH]c1=O` it is 10 mg/kg.
On to `CCOC(=O)c1cnc(-c2ccccc2OCC)[nH]c1=O`, for which the ED50 stood at 2 mg/kg.
With `CCCOc1ccccc1-c1ncc(C(=O)OCC)c(=O)[nH]1`, the ED50 is 5 mg/kg.
The same measure, in the same setting: the figure for `CCOC(=O)c1cnc(-c2ccccc2OC(C)C)[nH]c1=O` is 2 mg/kg; for `CCCCOc1ccccc1-c1ncc(C(=O)OCC)c(=O)[nH]1` it is 0.5 mg/kg.
On the same count and under the same terms, the figure for `CCOC(=O)c1cnc(-c2ccccc2OC(C)CC)[nH]c1=O` (configuration not stated) is 0.5 mg/kg; for `CCCCCOc1ccccc1-c1ncc(C(=O)OCC)c(=O)[nH]1` it is 2 mg/kg; for `C=CCOc1ccccc1-c1ncc(C(=O)OCC)c(=O)[nH]1` it is 0.5 mg/kg.
Still for that read-out and setting: next, `CCOC(=O)c1cnc(-c2ccccc2OCC2CC2)[nH]c1=O`: 0.3 mg/kg; `CCOC(=O)c1cnc(-c2ccccc2OCc2ccccc2)[nH]c1=O`: more than 5 mg/kg; `CCOC(=O)c1cnc(-c2ccccc2SC)[nH]c1=O`: more than 25 mg/kg.
On to `CCOC(=O)c1cnc(-c2ccccc2SCC)[nH]c1=O`, for which the ED50 is more than 5 mg/kg.
Consider `CCOC(=O)c1cnc(-c2cccc(C(F)(F)F)c2)[nH]c1=O`, for which the ED50 stood at 50 mg/kg.
As for `CCOC(=O)c1cnc(-c2cccc(OCC)c2)[nH]c1=O`, the ED50 is 50 mg/kg.
The same measure, in the same setting: next, `CCOC(=O)c1cnc(-c2ccc(Cl)cc2)[nH]c1=O`: more than 30 mg/kg; `CCOC(=O)c1cnc(-c2ccc(C(F)(F)F)cc2)[nH]c1=O`: more than 5 mg/kg.
As for `CCOC(=O)c1cnc(-c2ccc(OC)cc2)[nH]c1=O`, the ED50 turned out to be 30 mg/kg.
The same measure, in the same setting: the figure for `CCOC(=O)c1cnc(-c2ccc(OC)cc2OC)[nH]c1=O` is 5 mg/kg; for `CCOC(=O)c1cnc(-c2cc(OC)ccc2OC)[nH]c1=O` it is 5 mg/kg.
On the same count and under the same terms, next, `CCOC(=O)c1cnc(-c2cc(Cl)ccc2OCC)[nH]c1=O`: 0.5 mg/kg.
In the case of `CCOC(=O)c1cnc(-c2cc(OC)ccc2OCC)[nH]c1=O`, the ED50 was 0.3 mg/kg.
On the same count and under the same terms, the figure for `CCOC(=O)c1ccc(OCC)c(-c2ncc(C(=O)OCC)c(=O)[nH]2)c1` is 1 mg/kg; for `CCOC(=O)c1cnc(-c2cc([N+](=O)[O-])ccc2OCC)[nH]c1=O` it is 5 mg/kg; for `CCOC(=O)c1cnc(-c2cc(N)ccc2OCC)[nH]c1=O` it is 0.5 mg/kg.
Same read-out and setting: next, `CCOC(=O)C(=O)Nc1ccc(OCC)c(-c2ncc(C(=O)OCC)c(=O)[nH]2)c1`: 5 mg/kg; `CCOC(=O)c1cnc(-c2cc(S(N)(=O)=O)ccc2OCC)[nH]c1=O`: 50 mg/kg; `CCOC(=O)c1cnc(-c2cc(S(=O)(=O)N(C)C)ccc2OCC)[nH]c1=O`: 50 mg/kg.
Still for that read-out and setting: next, `CCOC(=O)c1cnc(-c2cc(S(=O)(=O)N(CC)CC)ccc2OCC)[nH]c1=O`: 10 mg/kg; `CCOC(=O)c1cnc(-c2cc(S(=O)(=O)N(C)C(C)C)ccc2OCC)[nH]c1=O`: more than 10 mg/kg.
As for `CCCOc1ccc(OC)cc1-c1ncc(C(=O)OCC)c(=O)[nH]1`, the ED50 came out at 0.7 mg/kg.
Same read-out and setting: next, `CCOC(=O)c1cnc(-c2cc([N+](=O)[O-])cc([N+](=O)[O-])c2OCC)[nH]c1=O`: more than 50 mg/kg; `Cn1c(-c2ccccc2)ncc(C(=O)O)c1=O`: 50 mg/kg; `CCOC(=O)c1cnc(-c2ccccc2)n(C)c1=O`: more than 5 mg/kg.
Still for that read-out and setting: next, `CCOc1ccccc1-c1ncc(C(=O)O)c(=O)n1C`: more than 50 mg/kg; `CCOC(=O)c1cnc(-c2ccccc2OCC)n(C)c1=O`: more than 40 mg/kg; `CCOc1ccccc1-c1nc(=O)c(C(=O)O)cn1C`: more than 40 mg/kg.
On the same count and under the same terms, the figure for `COc1nc(-c2ccccc2)ncc1C(=O)O` is more than 10 mg/kg.
Take `CCOC(=O)c1cnc(-c2ccccc2)nc1OC`: the ED50 is more than 5 mg/kg.
The same measure, in the same setting: the figure for `CCOc1ccccc1-c1ncc(C(=O)O)c(OC)n1` is more than 5 mg/kg.
On to `CC1Cc2cccc(-c3ncc(C(=O)O)c(=O)[nH]3)c2O1` (racemic), for which the ED50 stood at 5 mg/kg.
Still for that read-out and setting: the figure for `CCOC(=O)c1cnc(-c2cccc3c2OC(C)C3)[nH]c1=O` (racemic) is 5 mg/kg.

The test system of the next test is Rattus norvegicus. Put plainly: Antiallergic activity in iv dosed Sprague-Dawley rat passive cutaneous analphylaxis model assessed as inhibition of allergic response administered 1 min prior to antigen challenge. The class given is functional. The following applies: read-out: ID50 (the source's name). The method in brief: as §1
On to `CCOc1ccccc1-c1ncc(C(=O)O)c(=O)[nH]1`, for which the ED50 was 0.07 mg/kg.
As for `CCOC(=O)c1cn(C)c(-c2ccccc2OCC)nc1=O`, the ED50 was more than 1 mg/kg.

In another test the test system is Rattus norvegicus. Put plainly: Antiallergic activity in po dosed Sprague-Dawley rat passive cutaneous analphylaxis model assessed as inhibition of allergic response administered 30 mins prior to antigen challenge. The test is classed as functional. As to conditions: read-out: ID50 (the source's name). The method in brief:
(§2)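 Male Sprague-Dawley rat passive cutaneous anaphylaxis (modified Ovary method), with a 24 h sensitization-to-challenge interval. The agent was dissolved in saline and given iv at the time of antigen challenge or po 30 min before challenge. The dose inhibiting the response by 50% was determined; significance was p ≤ 0.05 by Student's t test.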
On to `O=C([O-])c1cc(=O)c2c(OCC(O)COc3cccc4oc(C(=O)[O-])cc(=O)c34)cccc2o1.[Na+].[Na+]` [CROMOLYN SODIUM], for which the ED50 is not below 30 mg/kg.

For the next test, the system named is Rattus norvegicus. The experiment in a line: Antiallergic activity in iv dosed Sprague-Dawley rat passive cutaneous analphylaxis model assessed as inhibition of allergic response administered at the time of antigen challenge. As to conditions: read-out: ID50 (the source's name). The test is classed as functional. The essentials: as §2
Turning to `O=C([O-])c1cc(=O)c2c(OCC(O)COc3cccc4oc(C(=O)[O-])cc(=O)c34)cccc2o1.[Na+].[Na+]` [CROMOLYN SODIUM], the ED50 was found to be 0.3 mg/kg.
